T cruzi inh: inhibitors of intracellular T. cruzi growth, primary screen, luminescence, NIH3T3 host cells | T. cruzi beta-gal in NIH3T3, 90 h | inhibition, % (concentration not given with the values) | actives 1.4% (n = 300,000);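 active = mean inhibition across valid replicates above about 55%, limit read from the data; inconclusive = mean below that limit but half or more replicates reach it; inactive = mean below it, under half of replicates reach it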;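 also: signal also drops with host cell toxicity which is not excluded here; 0% = plate median of DMSO wells and 100% = zero luminescence signal; higher percent means less beta-gal luminescence so fewer parasites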
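compound dosing = single 50 nL compound addition per well in DMSO | material = NIH/3T3 host cells with β-galactosidase reporter T. cruzi | input = 5,000 host fibroblasts per well | timing = ≥90 h infection period, 3 h prior cell attachment | read-out basis = percent inhibition of parasite-derived β-gal signal | detection = GalScreen β-gal luminescence, detergent lysis, 60 min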
Mdm2-MdmX inh: inhibitors of human Mdm2-MdmX association, primary screen, cell-based, luminescence, split luciferase, SaOS-2, uHTS; Protein Mdm4 (Homo sapiens) + E3 ubiquitin-protein ligase Mdm2 (Homo sapiens), …; SaOS-2 split-luciferase Mdm2/MdmX complementation; inhibition, % at 8 µM; actives 3% (n = 330,000);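 active = inhibition of at least 50% at 8 µM in the primary screen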
Calb FLC: C. albicans growth inhibition with fluconazole, primary screen, CaCi-2 strain, Alamar Blue fluorescence. C. albicans CaCi-2 + fluconazole, 48 h. growth inhibition, % (concentration not given with the values). actives 0.57% (n = 300,000). AID 1979, 2009;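 active = growth inhibition above about 58% in most replicates, limit read from the data, passing the limit was not always enough; inconclusive = exactly half the replicates above a set limit; inactive = most replicates below a set limit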;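 also: all wells also contain fluconazole at 8 µg/ml as a sub-toxic cotreatment; 0% = median of DMSO wells and 100% = median of geldanamycin control wells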
SKKanGAS inh: S. pyogenes SKKanGAS growth inhibitors in kanamycin, primary screen, streptokinase expression inhibitor project, SKKanGAS strain, BacTiter-Glo luminescence; inhibition, % at 7.5 µM; 6 h; actives 1.3% (n = 300,000);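 active = mean replicate score, as percent of positive control median, at least 50; inconclusive = mean below 50 but one replicate at or above 50; inactive = mean and every replicate below 50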;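 also: strain carries kanamycin resistance gene driven by streptokinase promoter and grows in 40 µg/ml kanamycin; loss of luminescence reflects streptokinase promoter inhibition or plain growth inhibition; 0% = median of DMSO wells and 100% = positive control at its reference dose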
Beta cell apopt: inhibitors of cytokine-induced beta cell apoptosis, primary screen, luminescence. INS-1E cytokine-induced death, ATP luminescence, 48 h; percent of positive-control rescue, neutral wells zero. protection from apoptosis, % (test concentration not listed). actives 0.8% (n = 300,000). AID 435005, 2010;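 active = Every replicate reaches about 75%, or at least half do and their mean reaches it too, limit read from the data; inconclusive = At least half of replicates reach the limit but their mean does not; inactive = Under half of replicates reach the limit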;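 also: 0% = cytokine-treated negative control wells and 100% = positive control rescue; higher means more ATP so stronger rescue from cytokine killing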
CSC inhib: cancer stem cell viability inhibitors, primary screen, luminescence. inhibition, % at 7.5 µM. actives 1.1% (n = 300,000). AID 2717, 2010. cancer stem cell-like cells viability; in the data active = inhibition above about 75%; inconclusive = no clear call, values can overlap the other calls; tested in HMLE shEcad cells
Mdm2 MdmX conf: Mdm2-MdmX complex disruptors, retested hits, confirmation, luminescence, single concentration; AID 489028, 2010; actives 55% (n = 10,000); Mdm2-MdmX binding, luminescent assay; inhibition, % at 8 µM; shares compounds with Mdm2-MdmX inh; in the data active = inhibition above about 40%
Full FLuc ctr: full-length luciferase signal inhibition, confirmation, counter-screen for Mdm2/MdmX interaction inhibitor project, cell-based, single concentration, SaOS-2; shares compounds with Mdm2-MdmX inh; SaOS-2 full-length luciferase counterscreen, luminescence; inhibition, % at 8 µM; actives 77% (n = 6,200);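 active = mean inhibition at 8 µM reaching about 37%, which flags the compound as non-specific, limit read from the data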;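 also: p53-null SaOS-2 cells with luciferase driven by a doxycycline-inducible promoter; compound on cells about two nights before reading with doxycycline added after day one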
Active calls of the source: *; ? = inconclusive; · = no result shown. This is a sample that favours compounds with a hit; in the whole collection about 5.7% have one here.

SMILES | T cruzi inh | Mdm2-MdmX inh | Calb FLC | SKKanGAS inh | Beta cell apopt | CSC inhib | Mdm2 MdmX conf | others
CCOc1ccc(C2C=C(c3ccccc3)Nc3nnnn32)cc1 (stereo not given) | -1.7 | -226.6 | 15.9 | 18.3 | 0.5 | -6.3 | ·
COC(=O)c1cc(S(=O)(=O)N2CCN(c3cccc(C)c3C)CC2)c[nH]1 | 7.5 | 9.2 | 15.3 | -4.8 | -0.4 | 28.8 | ·
CC1CCCN(S(=O)(=O)c2ccc(NC(=O)[C@@H]3CCCN3C(=O)c3cccs3)cc2)C1 (stereo not given in full) | · | 1.1 | · | · | 0.7 | · | ·
CN(CC(=O)Nc1cccc(F)c1)C(=O)c1ccccc1OCCOc1ccccc1 | -20.6 | 14.2 | 13.0 | -3.7 | -4.2 | -11.4 | ·
CC(OC(=O)Cc1c[nH]c2ccccc12)C(=O)NC1CCCCC1C (stereo not given) | · | -11.0 | · | · | 1.5 | 3.9 | ·
CCOC(=O)C1=C(c2ccccc2)NC(=O)NC1c1ccc(O)c(Cl)c1 (stereo not given) | 2.0 | 93.5* | -1.0 | -2.5 | · | 7.8 | 55.9* | Full FLuc ctr=30.5
O=C(CCl)Nc1ccccc1Sc1ccc(Cl)cc1 | 49.1 | 78.8* | -1.9 | 7.9 | -16.5 | 42.2 | 71.0* | Full FLuc ctr=55.3*
CCOC(=O)N1CCN(c2c(N3CCN(c4ccccc4F)CC3)c(=O)c2=O)CC1 | 3.9 | 10.0 | -5.3 | 4.2 | -3.6 | -5.4 | ·
O=C(Nc1nccs1)c1nc[nH]c1C(=O)NCc1ccccc1 | · | 50.7* | · | · | -6.7 | 51.3 | 0.4
NCCC(=O)N1c2ccccc2Sc2ccccc21 | 5.6 | 34.3 | -17.3 | -4.9 | -4.4 | -1.2 | ·
CC(C)=CCc1c(O)cc(O)c2c(=O)c3c(CC=C(C)C)c(O)ccc3oc12 | -7.6 | 93.8* | -6.9 | 105.8* | 27.6 | -5.2 | 28.9
COc1cccc(CN2CCC(N(CCc3ccccc3)Cc3ccccc3)CC2)c1OC | 25.3 | 60.8* | -19.4 | -4.1 | 113.3* | 76.8* | 28.1
Cc1ccc(NC(=O)c2cc(C(C)(C)C)nn2Cc2ccccc2)cc1 | 14.1 | 74.3* | 0.8 | 25.2 | · | · | 55.5* | Full FLuc ctr=59.2*
CC1C/C(=C/c2ccccn2)C(=O)/C(=C/c2ccccn2)C1 (stereo not given) | 58.3* | 98.5* | 26.9 | -22.6 | -11.9 | 5.1 | 100.2* | Full FLuc ctr=51.4*
CN(Cc1nc2ccccc2c(=O)[nH]1)C(=O)c1cccc(S(=O)(=O)N2CCCCCC2)c1 | · | 13.4 | · | · | -1.4 | · | ·
Clc1ccc(CN2CCc3c([nH]c4ccccc34)C2)cc1Cl | 38.0 | 96.4* | 14.9 | 18.6 | 10.3 | 124.2* | 39.4 | Full FLuc ctr=47.6*
c1ccc(CN2CCN(C3=Nc4cccc5cccc3c45)CC2)cc1 | 34.3 | -12.5 | 3.2 | -2.9 | · | · | ·
Cc1cccc(N2CC(C(=O)Nc3nnc(SCC(=O)NCC4CCCO4)s3)CC2=O)c1 (stereo not given) | -1.7 | -1.0 | 1.1 | 6.5 | 1.6 | -2.3 | ·
CCc1cccc(CC)c1NC(=S)NCCc1c(C)[nH]c2ccc(C)cc12 | ? | 71.1* | -16.8 | 10.1 | 42.2 | 18.0 | 51.4* | Full FLuc ctr=53.8*
CCCN(CCC)c1ncnc2nc[nH]c12 | -19.9 | 71.8* | 3.1 | -0.6 | -9.8 | -19.9 | 64.0* | Full FLuc ctr=34.6
O=C(CNC(=O)C(c1ccccc1)c1ccccc1)N/N=C/c1ccc(O)cc1O | 23.0 | 69.6* | 0.1 | 22.4 | 43.8 | 132.5* | 77.4* | Full FLuc ctr=37.9*
CCC1CCCCN1C(=O)CCC(=O)Nc1nnc(C(F)(F)F)s1 (stereo not given) | 3.2 | 4.7 | · | 0.9 | -0.6 | -9.7 | ·
COc1ccc(OC)c(C2CC(c3ccccc3)=NN2C(=S)Nc2ccccc2)c1 (stereo not given) | 2.9 | 72.2* | 2.6 | -3.7 | 8.7 | 54.5 | 57.5* | Full FLuc ctr=62.9*
COc1cccc(-c2nnc(NC(=O)c3ccc(Cl)s3)o2)c1 | 34.0 | 60.9* | 35.4 | 96.2* | · | 51.4 | 17.3
CCN1CSC(=S)N(Cc2ccc(OC)cc2)C1 | 20.0 | 69.0* | 1.4 | 3.4 | -6.3 | 47.1 | 31.6
SMILES | T cruzi inh | Mdm2-MdmX inh | Calb FLC | SKKanGAS inh | Beta cell apopt | CSC inhib | Mdm2 MdmX conf | others
N#Cc1c(N)nc(-c2ccccc2)nc1-c1ccccc1 | -3.5 | 56.2* | 4.7 | -9.0 | -1.2 | -12.0 | 3.1
O=C(CCCCn1c(=O)c2ccccc2n(Cc2ccc(F)cc2Cl)c1=O)NCc1ccco1 | 23.1 | 53.7* | -0.2 | -5.5 | -4.0 | 12.8 | 25.4
Cc1sc(NC(=O)c2ccco2)c(CN2CCN(c3ccc(F)cc3)CC2)c1C | 20.7 | 10.2 | -6.7 | 12.8 | -9.8 | 36.1 | ·
CC(C)=CCC/C(C)=C/CNC(=O)CC1C[C@H](C(=O)N2CCOCC2)[C@@]2(C)c3[nH]c4ccccc4c3CCN2C1=O (stereo not given in full) | · | 32.7 | · | · | 2.6 | 20.4 | ·
NC(N)=N/N=C/c1ccc(OCc2ccccc2)c(OCc2ccccc2)c1 | -0.4 | 96.3* | 28.0 | ? | 9.2 | 1.5 | 67.2* | Full FLuc ctr=65.4*
CCOC(=O)c1cc(C#N)c(N2CCCC2)nc1-c1ccccc1 | 25.2 | 1.0 | 5.5 | -7.6 | 12.0 | 17.6 | ·
O=C(O)CC(NC(=O)COc1ccccc1)c1cccc([N+](=O)[O-])c1 (stereo not given) | -7.2 | -12.2 | -9.2 | 2.8 | -1.8 | -5.3 | ·
CN(C)C(=O)N1CCN(C(=O)c2ccccc2Sc2ccccc2C#N)CC1 | 6.2 | 52.8* | -17.0 | 5.5 | 10.1 | 4.4 | -6.8
O=C(C1CCN(Cc2ccc(Cl)cc2)CC1)N1CCN(C(c2ccccc2)c2ccccc2)CC1 | 25.9 | 56.5* | 7.3 | 10.6 | 33.4 | 64.2 | 25.1
c1cncc(CNc2ncnc3ccc(-c4ccc5c(c4)OCO5)cc23)c1 | · | -8.1 | · | · | -6.5 | · | ·
